Assay results from different studies.
Protocols differ between the studies behind these lines.
EGFR L861Q: Epidermal growth factor receptor (EGFR, Homo sapiens, UniProt P00533, L861Q)
EGFR L858R/T790M: Epidermal growth factor receptor (EGFR, Homo sapiens, UniProt P00533, L858R/T790M)
EGFR A750P/del747-749: Epidermal growth factor receptor (EGFR, Homo sapiens, UniProt P00533, A750P/del747-749)
EGFR del747-750/T751S: Epidermal growth factor receptor (EGFR, Homo sapiens, UniProt P00533, del747-750/T751S)
EGFR T790M: Epidermal growth factor receptor (EGFR, Homo sapiens, UniProt P00533, T790M)
EGFR L858R: Epidermal growth factor receptor (EGFR, Homo sapiens, UniProt P00533, L858R)
EGFR del752-759: Epidermal growth factor receptor (EGFR, Homo sapiens, UniProt P00533, del752-759)
EGFR: Epidermal growth factor receptor (EGFR, Homo sapiens, UniProt P00533)
EGFR del747-752/P753S: Epidermal growth factor receptor (EGFR, Homo sapiens, UniProt P00533, del747-752/P753S)
EGFR G719S: Epidermal growth factor receptor (EGFR, Homo sapiens, UniProt P00533, G719S)

Structure (SMILES) | target | read-out | technique | concentration | remaining binding [%]
COc1ccnn2ncc(-c3ccnc(N(C)C)n3)c12 | Epidermal growth factor receptor (EGFR, Homo sapiens, UniProt P00533, G719C) | binding |  | 1 µM | 92
CCN1CCN(Cc2ccc(C(=O)Nc3ccc(C)c(Oc4ccc5c(c4)CC(=O)N5)c3)cc2C(F)(F)F)CC1 | EGFR L861Q | binding | competition with immobilised ligand | 1 µM | 77
c1cncc(-c2cccc(Nc3nccc(NC4CCCCC4)n3)c2)c1 | EGFR L861Q | binding | competition with immobilised ligand | 10 µM | 53
O=C(c1ccc(Nc2ncc(Cl)c(-c3cc4ccccc4s3)n2)cc1)N1CCC(N2CCCC2)CC1 | EGFR L858R/T790M | binding | competition with immobilised ligand | 1 µM | 64
O=C(NCC1CCOCC1)c1n[nH]cc1NC(=O)c1c(F)cccc1F | EGFR A750P/del747-749 | binding | competition with immobilised ligand | 1 µM | 96
Cc1c(NC(=O)c2cc(C(N)=O)nc3cc(F)ccc23)c(C(F)(F)F)nn1Cc1ccc(C(C)(C)C)cc1 | EGFR A750P/del747-749 | cell-free assay | competition with immobilised ligand | 1 µM | 100
O=C(c1ccc(Nc2nccc(-c3cc4ccccc4s3)n2)cc1)N1CCC(N2CCCC2)CC1 | EGFR del747-750/T751S | binding | competition with immobilised ligand | 1 µM | 82
CN1CCN(c2ccc(Nc3nccc(-c4cccc([N+](=O)[O-])c4)n3)cc2C(F)(F)F)CC1 | EGFR T790M | binding |  | 10 µM | 45
CNC(=O)[C@@H]1CC[C@@H](n2c(-c3ccc4cnccc4c3)nc3ccc(C(=O)NCc4cccc(C(N)=O)c4)cc32)C1 | EGFR L858R | binding | competition with immobilised ligand | 1 µM | 100
N#Cc1ccccc1CSc1nnc2c(n1)[nH]c1ccccc12 | EGFR L858R | binding | competition with immobilised ligand | 10 µM | 100
CN(C)c1nccc(-c2cnn3ncccc23)n1 | EGFR L858R/T790M | binding |  | 1 µM | 100
COc1cnc(Nc2cccc(S(N)(=O)=O)c2)nc1N1CCN(c2ccccc2)C(=O)C1 | EGFR del752-759 | binding | competition with immobilised ligand | 1 µM | 100
O=C1CCc2cc(Nc3cc(OC4CCOCC4)c([N+](=O)[O-])cc3Cl)ccc2N1 | EGFR L861Q | cell-free assay | competition with immobilised ligand | 1 µM | 100
O=C(NCCCN1CCOCC1)c1ccc(Nc2nccc(-c3cc4ccccc4s3)n2)cc1 | EGFR A750P/del747-749 | binding | competition with immobilised ligand | 1 µM | 100
CN1CCN(c2ccc(Nc3nccc(-c4ccccc4)n3)cc2C(F)(F)F)CC1 | EGFR L861Q | binding |  | 10 µM | 94
N[C@H]1CCN(c2nccc(-c3cnn4ncccc34)n2)C1 | EGFR | binding |  | 1 µM | 100
O=C(c1ccc(Nc2ncc(Cl)c(-c3ccc(Cl)s3)n2)cc1)N1CCC(N2CCCC2)CC1 | EGFR L858R/T790M | binding | competition with immobilised ligand | 1 µM | 49
Nc1ncc2c(n1)-c1c([nH]c3ccc(C#CC4CC4)cc13)CCCC2 | EGFR L858R/T790M | binding | competition with immobilised ligand | 1 µM | 87

Structure (SMILES) | target | read-out | technique | concentration | remaining binding [%]
O=C(Nc1c[nH]nc1C(=O)NC1CCNCC1)c1cc(F)cc(F)c1 | EGFR del752-759 | binding | competition with immobilised ligand | 1 µM | 100
O=C(Nc1ccc(Oc2ccc(F)cc2)cc1)N1CCc2ncccc2[C@H]1c1ccc(F)cc1 | EGFR T790M | cell-free assay | competition with immobilised ligand | 1 µM | 87
C[C@@H]1CCN(c2nccc(-c3cnn4ncccc34)n2)C1 | EGFR L861Q | binding |  | 1 µM | 92
Cc1cnc(Nc2ccc(C(=O)N3CCC(N4CCCC4)CC3)cc2)nc1-c1cc2ccccc2s1 | EGFR T790M | binding | competition with immobilised ligand | 1 µM | 56
CNC(=O)Nc1ccc2c(c1)CC[C@@]21OC(=O)N(CC(=O)N(Cc2ccc(F)cc2)[C@@H](C)C(F)(F)F)C1=O | EGFR del747-752/P753S | cell-free assay | competition with immobilised ligand | 1 µM | 64
CN(C)c1nccc(-c2cnc3ncccn23)n1 | EGFR | binding |  | 1 µM | 63
O=C(NCCCN1CCOCC1)c1ccc(Nc2ncc(Cl)c(-c3ccc(Cl)s3)n2)cc1 | EGFR T790M | binding | competition with immobilised ligand | 1 µM | 83
O=C(Nc1cccnn1)N1CC(C/C=C/c2cncc(Oc3ccc(C(F)(F)F)cn3)n2)C1 | EGFR G719S | cell-free assay | competition with immobilised ligand | 1 µM | 100
COc1cnc(Nc2cccc(S(N)(=O)=O)c2)nc1N1CCN(c2ccccc2)CC1 | EGFR L858R/T790M | binding | competition with immobilised ligand | 1 µM | 87
COc1ncc2cc3ccccc3nc2c1C#N | EGFR T790M | cell-free assay | competition with immobilised ligand | 5 µM | 100
Cc1c(-c2ccccc2)oc2c(C(=O)OCCN3CCCCC3)cccc2c1=O | EGFR | cell-free assay | competition with immobilised ligand | 0.1 µM | 100
CN(C)c1ncc(F)c(-c2cnn3ncccc23)n1 | EGFR L861Q | binding |  | 1 µM | 100
O=C(N1CCS(=O)(=O)CC1)N1C[C@H](c2ccc(OC(F)(F)F)cc2)C[C@H](c2nc(C3CC3)no2)C1 | EGFR T790M | cell-free assay | competition with immobilised ligand | 1 µM | 100
CC1CCCN1c1nccc(-c2cnn3ncccc23)n1 (stereo not drawn) | EGFR | binding |  | 1 µM | 100
CC(=O)N1CCC(c2ccc(C(=O)NC(=N)N)cc2C(F)(F)F)CC1 | EGFR del747-750/T751S | cell-free assay | competition with immobilised ligand | 1 µM | 100
O=C(NC1CCC1)c1ccc2nc(-c3cccc(NS(=O)(=O)NCCN4CCCCC4)c3)cn2c1 | EGFR del747-752/P753S | cell-free assay | competition with immobilised ligand | 10 µM | 100
CS(=O)(=O)NCC[C@H](NC(=O)c1cncc2c1cnn2-c1ccc(F)cc1)c1ccnc(S(C)(=O)=O)c1 | EGFR G719S | cell-free assay | competition with immobilised ligand | 1 µM | 75
Cc1cnn2ncc(-c3ccnc(N(C)C)n3)c2c1 | EGFR L858R/T790M | binding |  | 1 µM | 100
